Activity calls are given as the source filed them. The rule behind the calls is not given here.
How the values were obtained:
HepG2 = test: Antiproliferative activity against human HepG2 cells after 24 hrs by MTS assay; assay type: functional; details: HepG2, 24 h
Procedure, shortened: (§1)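 Cells plated (1×10^5 cells/mL) and treated about 24 h later with compounds in DMSO diluted in medium, 0.5 to 200 µM; viability read 24 h after treatment by MTS, absorbance 490 nm. GI50 from non-linear regression; mean ± SEM of three independent experiments. HCT116 and SW620 in McCoy's 5A, HepG2 in DMEM, all with 10% FBS, 37 °C, 5% CO2.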

HCT-116 [1] = test: Antiproliferative activity against p53-deficient human HCT116 cells after 24 hrs by MTS assay; assay type: functional; details: HCT-116, 24 h; procedure, shortened: as §1
[2] = target: T1, Tumour suppressor p53/oncoprotein Mdm2 (Homo sapiens) (UniProt P04637+Q00987); test: Inhibition of p53-MDM2 (unknown origin) interaction expressed in p53-deficient human HCT116 cells at 10 to 50 uM after 24 hrs by BiFC-based FACS flow cytometric analysis; assay type: cell-based; details: HCT-116
T1 sequence (P04637 whole entry, looked up): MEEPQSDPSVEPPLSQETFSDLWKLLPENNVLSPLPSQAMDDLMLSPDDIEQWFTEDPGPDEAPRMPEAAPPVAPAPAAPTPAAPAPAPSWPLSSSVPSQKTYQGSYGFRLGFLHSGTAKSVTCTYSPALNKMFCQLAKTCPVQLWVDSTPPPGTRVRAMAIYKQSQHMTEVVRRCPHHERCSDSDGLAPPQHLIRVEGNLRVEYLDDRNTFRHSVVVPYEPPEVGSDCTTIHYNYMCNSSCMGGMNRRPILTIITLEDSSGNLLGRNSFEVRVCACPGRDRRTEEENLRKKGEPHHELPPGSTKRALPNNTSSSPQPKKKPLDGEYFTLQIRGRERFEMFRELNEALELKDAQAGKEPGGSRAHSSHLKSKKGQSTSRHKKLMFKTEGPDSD
T1 sequence (Q00987 whole entry, looked up): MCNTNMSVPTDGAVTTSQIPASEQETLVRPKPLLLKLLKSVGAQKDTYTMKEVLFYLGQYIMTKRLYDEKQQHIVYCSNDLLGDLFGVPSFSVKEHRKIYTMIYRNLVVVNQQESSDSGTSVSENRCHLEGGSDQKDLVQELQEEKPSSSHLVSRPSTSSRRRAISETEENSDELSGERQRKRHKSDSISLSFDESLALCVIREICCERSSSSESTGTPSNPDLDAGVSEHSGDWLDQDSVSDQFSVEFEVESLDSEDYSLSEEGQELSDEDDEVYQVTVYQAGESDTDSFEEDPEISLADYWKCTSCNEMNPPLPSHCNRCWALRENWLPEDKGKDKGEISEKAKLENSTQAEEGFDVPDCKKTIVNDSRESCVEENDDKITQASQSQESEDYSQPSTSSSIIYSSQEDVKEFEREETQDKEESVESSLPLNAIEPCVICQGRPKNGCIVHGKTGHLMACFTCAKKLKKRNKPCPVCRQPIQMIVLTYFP
Procedure, shortened: (§2)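 HCT116 p53-/- cells co-transfected with V1-p53/MDM2-V2 BiFC plasmids (1 µg each, Lipofectamine 2000). Medium replaced 4–6 h post-transfection and compounds in DMSO added. Cells harvested at 24 h with accutase, resuspended in PBS, and complementation fluorescence measured by flow cytometry; n = 3.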

SW-620 = test: Antiproliferative activity against human SW620 cells expressing p53 mutant after 24 hrs by MTS assay; assay type: functional; details: SW-620, 24 h; procedure, shortened: as §1
HCT-116 [3] = test: Antiproliferative activity against human HCT116 cells expressing p53 after 24 hrs by MTS assay; assay type: functional; details: HCT-116, 24 h; procedure, shortened: as §1
[4] = Half life in Sprague-Dawley rat liver microsomes by HPLC analysis in presence of NADPH-regenerating system; assay type: ADME
Procedure, shortened: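 Male Sprague–Dawley pooled liver microsomes in potassium phosphate pH 7.4 with NADPH regenerating system, preincubated 5 min at 37 °C. Reaction started with 4 µL of 10^-3 M DMSO stock. Aliquots quenched in acetonitrile, centrifuged, and supernatant analysed by RP-18 HPLC at 260 nm for half-life.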

[5] = Chemical stability in phosphate buffer at pH 7.4 up to 72 hrs by HPLC analysis; assay type: physicochemical; details: pH 7.4, 72 h
Procedure, shortened: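 12.5 µL of 10^-2 M DMSO stock added to 2.5 mL potassium phosphate buffer (pH 7.4, 0.5 M) at 37 °C; aliquots taken at intervals into acetonitrile and analysed by RP-18 HPLC (acetonitrile/water 70:30, 1 mL/min, UV 260 nm, 25 °C) over 72 h.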

[6] = target: T1, Tumour suppressor p53/oncoprotein Mdm2 (Homo sapiens); test: Inhibition of p53-MDM2 (unknown origin) interaction expressed in p53-deficient human HCT116 cells at 25 to 50 uM after 24 hrs by BiFC-based FACS flow cytometric analysis; assay type: cell-based; details: HCT-116; procedure, shortened: as §2
HCT-116 [7] = test: Induction of apoptosis in p53-deficient human HCT116 cells assessed as increase in PARP cleavage after 24 hrs by Western blotting analysis; assay type: functional, cell-based; details: in the assay text read “p53 wild-type” for “p53-deficient”
HCT-116 [8] = test: Induction of apoptosis in p53-deficient human HCT116 cells assessed as caspase 3 activation after 24 hrs by Western blotting analysis; assay type: functional, cell-based; details: in the assay text read “p53 wild-type” for “p53-deficient”
Procedure, shortened: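 HCT116 p53-/- cells seeded at 3×10^5 cells/mL and exposed to vehicle or compound at 25 and 50 µM for 24 h. Whole-cell extracts (60–80 µg) run on 8% and 14% SDS-PAGE and immunoblotted for caspase-3 or PARP-1/2. Bands quantified by densitometry and normalized to β-actin; three independent experiments.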

Plasma = test: Metabolic stability in human plasma up to 72 hrs by HPLC analysis; assay type: ADME, cell-free

Structure (SMILES) | GI50 (HepG2) [µM] | GI50 (HCT-116 [1]) [µM] | GI50 (SW-620) [µM] | GI50 (HCT-116 [3]) [µM] | also measured
COc1ccc([C@@H]2C(c3ccccc3)=NO[C@@]23C(=O)Nc2ccccc23)cc1 (relative stereo) | > 100 | – | – | – | –
COc1ccc([C@@H]2C(c3ccccc3)=NO[C@@]23C(=O)N(C)c2ccccc23)cc1 (relative stereo) | > 100 | – | – | – | –
O=C1Nc2ccc([N+](=O)[O-])cc2[C@]12ON=C(c1ccccc1)[C@H]2c1ccccc1 (relative stereo) | 83.6 | – | – | – | –
COc1ccc(C2=NO[C@@]3(C(=O)Nc4ccc([N+](=O)[O-])cc43)[C@@H]2c2ccccc2)cc1 (relative stereo) | 53.1 | – | – | – | –
O=C1Nc2c(Cl)cccc2[C@]12ON=C(c1ccc([N+](=O)[O-])cc1)[C@H]2c1ccccc1 (relative stereo) | 55.5 | – | – | – | –
COc1ccc(C2=NO[C@@]3(C(=O)Nc4c(Cl)cccc43)[C@@H]2c2ccccc2)cc1 (relative stereo) | 55.8 | – | – | – | –
O=C1Nc2cc(Cl)ccc2[C@]12ON=C(c1ccccc1)[C@H]2c1ccccc1 (relative stereo) | 37.1 | 48.2 | 48.9 | 39.8 | inhibition [2]: Active
O=C1Nc2cc(Cl)ccc2[C@]12ON=C(c1ccc([N+](=O)[O-])cc1)[C@H]2c1ccccc1 (relative stereo) | 33.8 | 39 | 33.5 | 32.4 | –
COc1ccc(C2=NO[C@@]3(C(=O)Nc4cc(Br)ccc43)[C@@H]2c2ccccc2)cc1 (relative stereo) | 31.7 | 39 | 40.4 | 33.4 | half-life [4]: 217 min; Stability [5]: Stable; Stability (Plasma): Stable

Second part, led by results:

GI50 (HepG2) [µM] | GI50 (HCT-116 [1]) [µM] | GI50 (SW-620) [µM] | GI50 (HCT-116 [3]) [µM] | Structure (SMILES) | also measured
> 100 | – | – | – | O=C1Nc2ccccc2[C@]12ON=C(c1ccccc1)[C@H]2c1ccccc1 (relative stereo) | –
52.1 | – | – | – | O=C1Nc2ccccc2[C@]12ON=C(c1ccc([N+](=O)[O-])cc1)[C@H]2c1ccccc1 (relative stereo) | –
77.8 | – | – | – | COc1ccc(C2=NO[C@@]3(C(=O)Nc4ccccc43)[C@@H]2c2ccccc2)cc1 (relative stereo) | –
> 100 | – | – | – | COc1ccc(C2=NO[C@@]3(C(=O)Nc4ccccc43)[C@@H]2c2ccc(OC)cc2)cc1 (relative stereo) | –
38.1 | 40.1 | 53.2 | 34.7 | COc1ccc(C2=NO[C@@]3(C(=O)Nc4cc(Cl)ccc43)[C@@H]2c2ccccc2)cc1 (relative stereo) | half-life [4]: 189 min; Stability [5]: Stable; inhibition [6]: Active; Activity (HCT-116 [7]): Dose-dependent effect; Activity (HCT-116 [8]): Dose-dependent effect; Stability (Plasma): Stable
29.1 | 30.6 | 31.6 | 26.6 | Cc1ccc(C2=NO[C@@]3(C(=O)Nc4cc(Cl)ccc43)[C@@H]2c2ccccc2)cc1 (relative stereo) | inhibition [6]: Active; Activity (HCT-116 [7]): Dose-dependent effect; Activity (HCT-116 [8]): Dose-dependent effect
35.7 | 35.6 | 36.7 | 30.5 | COc1ccccc1C1=NO[C@@]2(C(=O)Nc3cc(Cl)ccc32)[C@@H]1c1ccccc1 (relative stereo) | –
> 100 | – | – | – | COc1ccc(C2=NO[C@@]3(C(=O)Nc4cc(Cl)ccc43)[C@@H]2c2ccc(OC)cc2)cc1 (relative stereo) | –
32.8 | 40.6 | 39.6 | 35 | O=C1Nc2cc(Br)ccc2[C@]12ON=C(c1ccccc1)[C@H]2c1ccccc1 (relative stereo) | –
51.3 | 52.3 | – | – | COc1ccc(C2=N[C@@H](c3ccc(Cl)cc3)[C@@H](c3ccc(Cl)cc3)N2C(=O)N2CCNC(=O)C2)c(OC(C)C)c1 [NUTLIN-3] | –

Source: ChEMBL document CHEMBL3098112, “Synthesis and evaluation of spiroisoxazoline oxindoles as anticancer agents” (Bioorg Med Chem, 2014)
